Measurements from ChEMBL document CHEMBL5653631, “A Potent and Selective ULK1 Inhibitor Suppresses Autophagy and Sensitizes Cancer Cells to Nutrient Stress” (iScience, 2018).

Experiments:
[1] = target: T1, Aurora kinase A (Homo sapiens) (UniProt O14965); test: Inhibition of human recombinant AurA at 40 nM in presence of ATP by radiometric assay relative to control
T1 sequence (whole entry): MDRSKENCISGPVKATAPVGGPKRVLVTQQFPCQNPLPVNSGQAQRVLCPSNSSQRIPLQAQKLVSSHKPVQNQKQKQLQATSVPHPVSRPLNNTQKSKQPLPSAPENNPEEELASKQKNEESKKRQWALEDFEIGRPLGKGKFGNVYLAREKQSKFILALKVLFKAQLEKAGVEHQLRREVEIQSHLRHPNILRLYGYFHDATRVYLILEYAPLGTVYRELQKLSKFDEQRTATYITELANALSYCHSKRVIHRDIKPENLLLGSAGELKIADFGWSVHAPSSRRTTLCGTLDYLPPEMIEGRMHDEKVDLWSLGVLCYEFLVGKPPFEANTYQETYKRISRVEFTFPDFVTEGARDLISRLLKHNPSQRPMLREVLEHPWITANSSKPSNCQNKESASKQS
Outline: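 Panel of 327 recombinant human kinases, each assayed in vitro by radiometric activity assay in duplicate at a single inhibitor concentration per compound, chosen with reference to its ULK1 inhibition. Activity remaining was expressed as percent of vehicle control, and percent inhibition was calculated as 100 minus percent activity remaining.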

[2] = target: Cyclin-dependent kinase 4 (Homo sapiens) (UniProt P11802); test: Inhibition of human recombinant CDK4 at 40 nM in presence of ATP by radiometric assay relative to control
[3] = target: Serine/threonine-protein kinase tousled-like 2 (Homo sapiens) (UniProt Q86UE8); test: Inhibition of human recombinant TLK2 at 40 nM in presence of ATP by radiometric assay relative to control
[4] = target: BDNF/NT-3 growth factors receptor (Homo sapiens) (UniProt Q16620); test: Inhibition of human recombinant TRKB at 40 nM in presence of ATP by radiometric assay relative to control
[5] = target: Tau-tubulin kinase 2 (Homo sapiens) (UniProt Q6IQ55); test: Inhibition of human recombinant TTBK2 at 40 nM in presence of ATP by radiometric assay relative to control
[6] = target: T2, Tyrosine-protein kinase receptor TYRO3 (Homo sapiens) (UniProt Q06418); test: Inhibition of human recombinant TYRO3 at 40 nM in presence of ATP by radiometric assay relative to control
T2 sequence (whole entry): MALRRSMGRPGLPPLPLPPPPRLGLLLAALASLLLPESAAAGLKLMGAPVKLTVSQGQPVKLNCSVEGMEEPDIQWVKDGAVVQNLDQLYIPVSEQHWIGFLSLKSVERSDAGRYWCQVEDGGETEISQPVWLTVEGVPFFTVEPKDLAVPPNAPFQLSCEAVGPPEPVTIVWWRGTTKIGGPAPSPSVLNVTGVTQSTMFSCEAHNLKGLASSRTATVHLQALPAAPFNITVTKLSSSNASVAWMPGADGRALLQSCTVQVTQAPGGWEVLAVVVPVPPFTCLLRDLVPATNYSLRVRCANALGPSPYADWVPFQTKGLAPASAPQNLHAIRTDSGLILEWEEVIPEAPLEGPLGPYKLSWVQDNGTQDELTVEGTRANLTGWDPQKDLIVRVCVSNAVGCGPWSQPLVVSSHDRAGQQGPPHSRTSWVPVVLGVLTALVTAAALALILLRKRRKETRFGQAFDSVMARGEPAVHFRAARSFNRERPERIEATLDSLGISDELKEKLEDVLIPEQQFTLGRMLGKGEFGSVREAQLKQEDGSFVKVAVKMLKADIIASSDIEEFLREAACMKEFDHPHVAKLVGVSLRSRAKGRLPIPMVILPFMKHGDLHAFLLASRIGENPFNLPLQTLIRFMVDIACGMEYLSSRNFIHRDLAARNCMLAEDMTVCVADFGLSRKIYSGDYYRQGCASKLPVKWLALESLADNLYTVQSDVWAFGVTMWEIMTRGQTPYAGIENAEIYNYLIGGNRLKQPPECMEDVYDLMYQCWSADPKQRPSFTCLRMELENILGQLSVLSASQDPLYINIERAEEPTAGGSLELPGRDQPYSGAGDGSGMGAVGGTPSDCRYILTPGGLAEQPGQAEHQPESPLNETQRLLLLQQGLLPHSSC

[7] = target: LIM domain kinase 1 (Homo sapiens) (UniProt P53667); test: Inhibition of human recombinant LIMK1 at 500 nM in presence of ATP by radiometric assay relative to control
[8] = target: MAP kinase-interacting serine/threonine-protein kinase 2 (Homo sapiens, UniProt Q9HBH9); test: Inhibition of human recombinant MNK2 at 500 nM in presence of ATP by radiometric assay relative to control
[9] = target: Serine/threonine-protein kinase PAK 5 (Homo sapiens) (UniProt Q9P286); test: Inhibition of human recombinant PAK5 at 500 nM in presence of ATP by radiometric assay relative to control
[10] = target: T3, Beta-adrenergic receptor kinase 1 (Homo sapiens) (UniProt P25098); test: Inhibition of human recombinant BARK1 at 500 nM related to control ULK1
T3 sequence (whole entry): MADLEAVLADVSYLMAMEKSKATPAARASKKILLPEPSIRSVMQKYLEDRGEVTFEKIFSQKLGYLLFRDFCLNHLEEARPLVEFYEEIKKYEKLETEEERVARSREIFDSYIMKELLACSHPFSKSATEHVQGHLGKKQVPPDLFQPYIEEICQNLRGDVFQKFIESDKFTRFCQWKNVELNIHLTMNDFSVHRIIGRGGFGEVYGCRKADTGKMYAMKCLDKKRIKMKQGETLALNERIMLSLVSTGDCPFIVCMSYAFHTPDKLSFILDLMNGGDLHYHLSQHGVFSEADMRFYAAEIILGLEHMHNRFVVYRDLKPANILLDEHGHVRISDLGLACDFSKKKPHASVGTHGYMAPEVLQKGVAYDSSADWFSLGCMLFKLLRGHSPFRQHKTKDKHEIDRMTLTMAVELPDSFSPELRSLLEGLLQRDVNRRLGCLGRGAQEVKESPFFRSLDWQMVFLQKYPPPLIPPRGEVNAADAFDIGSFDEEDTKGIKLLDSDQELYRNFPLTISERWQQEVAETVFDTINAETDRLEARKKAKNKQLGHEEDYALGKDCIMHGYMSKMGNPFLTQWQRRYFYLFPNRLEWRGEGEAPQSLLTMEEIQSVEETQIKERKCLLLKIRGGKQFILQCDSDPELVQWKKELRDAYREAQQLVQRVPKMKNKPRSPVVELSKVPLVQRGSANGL

[11] = target: Calcium/calmodulin-dependent protein kinase type 1D (Homo sapiens) (UniProt Q8IU85); test: Inhibition of human recombinant CaMK1d at 500 nM related to control ULK1
[12] = target: Serine/threonine-protein kinase mTOR (Homo sapiens) (UniProt P42345); test: Inhibition of human recombinant FRAP at 500 nM related to control ULK1
[13] = target: Mitogen-activated protein kinase kinase kinase 10 (Homo sapiens) (UniProt Q02779); test: Inhibition of human recombinant MLK2 at 500 nM related to control ULK1

Sequence of Tau-tubulin kinase 2 (Homo sapiens) (Q6IQ55 whole entry): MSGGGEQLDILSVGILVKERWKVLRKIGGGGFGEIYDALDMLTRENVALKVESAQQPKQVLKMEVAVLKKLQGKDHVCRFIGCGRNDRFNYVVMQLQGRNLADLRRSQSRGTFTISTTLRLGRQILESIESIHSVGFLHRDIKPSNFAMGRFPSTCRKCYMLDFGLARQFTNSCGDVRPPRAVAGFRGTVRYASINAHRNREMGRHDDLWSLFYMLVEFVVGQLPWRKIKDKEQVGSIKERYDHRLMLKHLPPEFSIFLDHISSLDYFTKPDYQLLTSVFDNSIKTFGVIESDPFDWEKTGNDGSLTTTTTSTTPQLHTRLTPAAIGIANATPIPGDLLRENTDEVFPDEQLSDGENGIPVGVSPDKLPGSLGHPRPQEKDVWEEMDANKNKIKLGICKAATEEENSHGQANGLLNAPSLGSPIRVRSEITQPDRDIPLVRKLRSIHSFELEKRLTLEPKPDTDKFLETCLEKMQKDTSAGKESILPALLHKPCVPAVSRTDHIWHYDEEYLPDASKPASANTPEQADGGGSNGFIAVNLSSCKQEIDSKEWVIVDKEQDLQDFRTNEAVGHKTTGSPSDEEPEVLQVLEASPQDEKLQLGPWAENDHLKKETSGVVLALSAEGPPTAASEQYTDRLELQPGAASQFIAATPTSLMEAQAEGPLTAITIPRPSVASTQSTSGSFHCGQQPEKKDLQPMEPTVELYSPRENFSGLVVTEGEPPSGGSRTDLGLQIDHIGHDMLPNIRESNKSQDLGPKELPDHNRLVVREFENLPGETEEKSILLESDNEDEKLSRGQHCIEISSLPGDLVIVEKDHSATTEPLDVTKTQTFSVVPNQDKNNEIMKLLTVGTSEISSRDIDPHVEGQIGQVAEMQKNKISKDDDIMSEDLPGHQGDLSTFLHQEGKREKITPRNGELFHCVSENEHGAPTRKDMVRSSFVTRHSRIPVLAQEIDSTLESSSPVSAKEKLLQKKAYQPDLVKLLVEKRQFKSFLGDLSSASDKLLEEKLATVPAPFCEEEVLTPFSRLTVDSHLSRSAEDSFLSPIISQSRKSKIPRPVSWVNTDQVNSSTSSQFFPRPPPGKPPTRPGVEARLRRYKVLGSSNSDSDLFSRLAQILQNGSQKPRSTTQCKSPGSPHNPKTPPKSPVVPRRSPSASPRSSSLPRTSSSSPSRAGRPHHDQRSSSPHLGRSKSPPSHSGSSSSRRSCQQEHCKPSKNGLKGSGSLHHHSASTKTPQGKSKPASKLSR
Sequence of Serine/threonine-protein kinase PAK 5 (Homo sapiens) (Q9P286 whole entry, looked up): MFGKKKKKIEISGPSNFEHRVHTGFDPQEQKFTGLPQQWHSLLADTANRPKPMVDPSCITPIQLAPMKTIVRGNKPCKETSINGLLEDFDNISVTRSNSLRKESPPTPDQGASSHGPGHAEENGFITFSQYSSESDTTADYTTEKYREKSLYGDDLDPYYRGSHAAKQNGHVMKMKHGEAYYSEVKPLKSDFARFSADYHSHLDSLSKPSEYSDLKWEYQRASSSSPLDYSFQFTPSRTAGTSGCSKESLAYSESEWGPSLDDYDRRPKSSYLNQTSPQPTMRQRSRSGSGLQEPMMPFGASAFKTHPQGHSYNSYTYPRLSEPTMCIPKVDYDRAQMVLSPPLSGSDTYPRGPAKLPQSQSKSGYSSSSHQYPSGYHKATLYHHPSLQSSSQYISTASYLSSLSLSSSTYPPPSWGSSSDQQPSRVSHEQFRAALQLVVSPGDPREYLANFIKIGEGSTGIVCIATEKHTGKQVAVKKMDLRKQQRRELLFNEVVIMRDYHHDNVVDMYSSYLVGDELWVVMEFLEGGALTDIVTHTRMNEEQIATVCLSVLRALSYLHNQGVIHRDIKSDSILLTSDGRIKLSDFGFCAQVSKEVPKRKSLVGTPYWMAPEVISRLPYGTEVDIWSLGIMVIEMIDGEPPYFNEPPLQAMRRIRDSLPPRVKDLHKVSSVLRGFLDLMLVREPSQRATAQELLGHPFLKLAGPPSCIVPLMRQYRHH
Sequence of Serine/threonine-protein kinase tousled-like 2 (Homo sapiens) (Q86UE8 whole entry, looked up): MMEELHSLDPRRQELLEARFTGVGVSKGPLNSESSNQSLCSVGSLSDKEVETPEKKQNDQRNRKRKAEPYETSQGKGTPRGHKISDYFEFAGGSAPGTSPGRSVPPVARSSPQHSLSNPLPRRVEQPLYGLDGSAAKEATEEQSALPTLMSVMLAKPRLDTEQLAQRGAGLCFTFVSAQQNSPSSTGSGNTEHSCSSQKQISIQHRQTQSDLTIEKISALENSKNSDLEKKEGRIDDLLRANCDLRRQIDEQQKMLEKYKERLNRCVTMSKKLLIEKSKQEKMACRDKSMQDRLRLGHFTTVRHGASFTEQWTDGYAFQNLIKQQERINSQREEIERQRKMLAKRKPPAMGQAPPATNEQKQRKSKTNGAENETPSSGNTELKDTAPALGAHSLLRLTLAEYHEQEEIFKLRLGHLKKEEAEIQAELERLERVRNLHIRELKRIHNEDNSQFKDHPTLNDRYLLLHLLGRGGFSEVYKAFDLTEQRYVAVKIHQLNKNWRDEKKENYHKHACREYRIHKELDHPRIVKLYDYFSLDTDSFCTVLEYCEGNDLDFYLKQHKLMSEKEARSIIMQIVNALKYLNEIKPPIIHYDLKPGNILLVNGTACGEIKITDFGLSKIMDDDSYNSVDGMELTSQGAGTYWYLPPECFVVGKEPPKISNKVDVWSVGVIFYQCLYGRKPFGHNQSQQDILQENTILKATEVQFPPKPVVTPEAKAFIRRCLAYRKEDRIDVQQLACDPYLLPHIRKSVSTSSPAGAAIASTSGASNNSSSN
Sequence of BDNF/NT-3 growth factors receptor (Homo sapiens) (Q16620 32-822 limits assumed): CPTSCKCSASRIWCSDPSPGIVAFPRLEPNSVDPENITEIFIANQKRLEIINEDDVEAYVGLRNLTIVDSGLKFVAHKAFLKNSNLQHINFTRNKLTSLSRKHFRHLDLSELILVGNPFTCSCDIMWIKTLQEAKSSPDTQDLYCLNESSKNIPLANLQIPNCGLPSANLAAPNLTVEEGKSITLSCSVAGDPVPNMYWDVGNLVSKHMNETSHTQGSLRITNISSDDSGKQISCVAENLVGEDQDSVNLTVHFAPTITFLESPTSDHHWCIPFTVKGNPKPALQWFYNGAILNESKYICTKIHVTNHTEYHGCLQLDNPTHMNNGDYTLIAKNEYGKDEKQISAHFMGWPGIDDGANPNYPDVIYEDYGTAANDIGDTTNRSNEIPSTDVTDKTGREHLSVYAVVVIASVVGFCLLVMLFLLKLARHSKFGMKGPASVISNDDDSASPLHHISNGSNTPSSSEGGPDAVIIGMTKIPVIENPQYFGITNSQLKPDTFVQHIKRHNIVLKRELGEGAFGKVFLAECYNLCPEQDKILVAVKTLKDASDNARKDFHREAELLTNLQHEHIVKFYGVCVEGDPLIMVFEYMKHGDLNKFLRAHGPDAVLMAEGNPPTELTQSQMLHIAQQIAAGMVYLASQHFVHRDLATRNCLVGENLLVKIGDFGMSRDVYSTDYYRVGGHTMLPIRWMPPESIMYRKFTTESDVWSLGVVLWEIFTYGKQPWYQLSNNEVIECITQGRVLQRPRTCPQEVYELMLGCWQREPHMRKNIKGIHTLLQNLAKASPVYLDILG
Sequence of MAP kinase-interacting serine/threonine-protein kinase 2 (Q9HBH9 whole entry, looked up): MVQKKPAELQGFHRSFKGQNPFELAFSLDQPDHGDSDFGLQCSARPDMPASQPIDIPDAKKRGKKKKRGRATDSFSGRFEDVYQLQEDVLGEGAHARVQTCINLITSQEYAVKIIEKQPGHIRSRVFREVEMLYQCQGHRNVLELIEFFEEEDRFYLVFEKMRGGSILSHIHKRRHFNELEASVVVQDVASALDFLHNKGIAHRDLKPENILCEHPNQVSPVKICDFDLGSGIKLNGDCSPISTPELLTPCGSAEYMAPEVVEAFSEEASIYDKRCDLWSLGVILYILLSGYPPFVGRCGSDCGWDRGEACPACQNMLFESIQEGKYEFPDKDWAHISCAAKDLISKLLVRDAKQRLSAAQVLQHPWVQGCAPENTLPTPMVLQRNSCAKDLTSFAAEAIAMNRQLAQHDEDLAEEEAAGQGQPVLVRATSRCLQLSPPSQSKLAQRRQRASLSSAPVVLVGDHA
Sequence of LIM domain kinase 1 (Homo sapiens) (P53667 whole entry, looked up, the tested form may be a part): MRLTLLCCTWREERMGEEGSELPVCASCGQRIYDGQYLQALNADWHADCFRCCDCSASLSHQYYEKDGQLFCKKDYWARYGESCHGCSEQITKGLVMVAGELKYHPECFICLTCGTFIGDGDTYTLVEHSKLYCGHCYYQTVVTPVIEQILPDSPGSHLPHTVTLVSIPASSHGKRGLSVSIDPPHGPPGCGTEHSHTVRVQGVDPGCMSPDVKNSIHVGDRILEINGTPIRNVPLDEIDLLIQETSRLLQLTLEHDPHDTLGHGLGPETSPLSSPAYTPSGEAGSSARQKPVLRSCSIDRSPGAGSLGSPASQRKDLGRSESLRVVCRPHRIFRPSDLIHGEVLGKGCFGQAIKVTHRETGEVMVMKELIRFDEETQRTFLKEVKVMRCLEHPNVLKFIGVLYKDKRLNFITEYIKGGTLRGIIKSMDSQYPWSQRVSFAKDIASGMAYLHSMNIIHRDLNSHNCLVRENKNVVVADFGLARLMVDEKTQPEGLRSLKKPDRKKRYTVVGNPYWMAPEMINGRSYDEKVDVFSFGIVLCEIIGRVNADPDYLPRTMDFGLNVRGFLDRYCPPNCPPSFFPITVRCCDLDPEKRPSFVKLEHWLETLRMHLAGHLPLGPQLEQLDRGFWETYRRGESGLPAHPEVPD
Sequence of Calcium/calmodulin-dependent protein kinase type 1D (Homo sapiens) (Q8IU85 whole entry, looked up): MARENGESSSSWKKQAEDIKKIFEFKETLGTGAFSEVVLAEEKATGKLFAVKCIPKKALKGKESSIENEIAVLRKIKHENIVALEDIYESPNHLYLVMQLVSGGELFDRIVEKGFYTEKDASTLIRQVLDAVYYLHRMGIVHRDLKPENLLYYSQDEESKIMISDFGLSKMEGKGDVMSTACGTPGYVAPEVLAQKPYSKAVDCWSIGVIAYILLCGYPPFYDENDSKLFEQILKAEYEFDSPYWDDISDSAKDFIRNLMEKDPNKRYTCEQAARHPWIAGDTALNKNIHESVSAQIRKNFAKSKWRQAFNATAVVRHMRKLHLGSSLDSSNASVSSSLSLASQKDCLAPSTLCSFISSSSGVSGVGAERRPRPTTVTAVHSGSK

SMILES: O=C(N[C@@H](C1CC1)C(F)(F)F)c1cc(-c2cnn3cc(-c4ccc(F)cc4)cnc23)cs1
- inhibition [1]: 22%
- inhibition [2]: 0%
- inhibition [3]: 0%
- inhibition [4]: 19%
- inhibition [5]: 0%
- inhibition [6]: 0%

SMILES: CNC(=O)c1ccccc1Oc1nc(Nc2cc(OC)c(OC)c(OC)c2)ncc1Br
- inhibition [7]: 2%
- inhibition [8]: 2%
- inhibition [9]: 5%
- fold change (FC) [10]: 0.11
- fold change (FC) [11]: 0.07
- fold change (FC) [12]: 0
- fold change (FC) [13]: 0.95
